Test results: ChEMBL document CHEMBL4364341, “Radiosensitization of Head and Neck Squamous Cell Carcinoma (HNSCC) by a Podophyllotoxin” (ACS Med Chem Lett, 2019)
Active and inactive are the calls of the source. The rule behind the calls is not given here.

Columns and labels:
FaDu [1] = test: Synergistic antiproliferative activity against human FADU cells assessed as fractional inhibition at 0.5 uM preincubated for 1 hr followed by irradiation with 5 Gy IR and measured after 6 days by MTT assay (reference value: 0.097); type: functional
In short: (§1)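 FaDu or SCC-25 cells were grown in DMEM with 10% FBS at 37 °C and 5% CO2. They were seeded at 1000 cells/well in 96-well plates for 24 h, then dosed with compound (fresh DMSO stock diluted in medium) or vehicle. After 1 h, X-rays were given with a sliding 5 mm lead shield, so one plate held 0, 2.5, 5 and 10 Gy columns. After 6 days, MTT (0.5 mg/mL, 45 min) was added, then DMSO, and A570 was read. Values were normalised to the unirradiated vehicle control. Fractional inhibition = 1 − surviving fraction.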

FaDu [2] = test: Synergistic antiproliferative activity against human FADU cells assessed as fractional inhibition at 0.05 uM preincubated for 1 hr followed by irradiation with 5 Gy IR and measured after 6 days by MTT assay (reference value: 0.097); type: functional; in short: as §1
FaDu [3] = test: Synergistic antiproliferative activity against human FADU cells assessed as combination index at 5 uM preincubated for 1 hr followed by irradiation with 5 Gy IR and measured after 6 days by MTT assay; type: functional
In short: (§2)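 Combination index was calculated by the Chou–Talalay median-effect method from the 6-day MTT viability data of the single-plate compound/X-ray (2.5, 5, 10 Gy) design. CI < 1 denotes synergy, CI = 1 additivity and CI > 1 antagonism.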

SCC-25 [4] = test: Synergistic antiproliferative activity against human SCC25 cells assessed as combination index at 0.005 uM preincubated for 1 hr followed by irradiation with 10 Gy IR and measured after 6 days by MTT assay; type: functional; in short: as §2
SCC-25 [5] = test: Antiproliferative activity against human SCC25 cells assessed as fractional inhibition at 0.005 uM after 6 days in absence of irradiation by MTT assay; type: functional; in short: as §1
FaDu [6] = test: Synergistic induction of cell cycle arrest in human FADU cells assessed as decrease in cyclin B1 at 0.5 uM followed by irradiation with 5 Gy IR incubated for 48 hrs by immunoblot analysis; type: functional, cell-based
In short: (§3)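 FaDu cells received drug, 5 Gy IR, or both; vehicle-only controls. Lysates collected after 48 h and immunoblotted with primary antibodies to NRF2, cyclin B1, CDK1, Bax and Bcl-2. Membranes stripped and reprobed for beta-actin as loading control.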

FaDu [7] = test: Synergistic induction of cell cycle arrest in human FADU cells assessed as decrease in CDK1 at 0.5 uM followed by irradiation with 5 Gy IR incubated for 48 hrs by immunoblot analysis; type: functional, cell-based; in short: as §3
FaDu [8] = test: Antiproliferative activity against human FADU cells assessed as reduction in cell viability at 1 uM after 6 days by MTT assay relative to control; type: functional; conditions: 144 h; in short: as §1
FaDu [9] = test: Inhibition of cell migration in human FADU cells at 0.5 uM incubated for 12 and 24 hrs by microscopic analysis; type: functional, cell-based
In short: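 Scratch assay: 10^5 cells/well were grown to confluence in 12-well plates, with mitomycin C to block proliferation. Cells were treated with compound for 24 h, with or without 5 Gy IR, then scratched with a pipette tip, washed with PBS and given fresh medium. Imaging was at 0, 6, 12 and 24 h. % migration = gap decrease relative to the 0 h gap.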

FaDu [10] = test: Synergistic induction of apoptosis in human FADU cells assessed as increase in caspase at 0.5 uM followed by irradiation with 5 Gy IR incubated for 48 hrs by luminescence based analysis; type: functional, cell-based
SCC-25 [11] = test: Synergistic antiproliferative activity against human SCC25 cells assessed as fractional inhibition at 0.005 uM preincubated for 1 hr followed by irradiation with 5 Gy IR and measured after 6 days by MTT assay (reference value: 0.133); type: functional
In short: (§4)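 SCC-25 cells seeded 1000/well in 96-well plates in DMEM/10% FBS and left 24 h. Drug or vehicle added, then after 1 h X-irradiated to 2.5, 5 or 10 Gy on one plate using a shifted lead shield. Plates incubated 6 days, then MTT (0.5 mg/mL, 45 min), DMSO solubilisation, absorbance at 570 nm. Fractional inhibition = 1 − fraction of surviving cells.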

FaDu [12] = test: Antiproliferative activity against human FADU cells assessed as fractional inhibition at 0.05 uM after 6 days in absence of irradiation by MTT assay; type: functional; in short: as §1
SCC-25 [13] = test: Synergistic antiproliferative activity against human SCC25 cells assessed as combination index at 0.005 uM preincubated for 1 hr followed by irradiation with 5 Gy IR and measured after 6 days by MTT assay; type: functional
In short: (§5)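 SCC-25 cells grown in DMEM with 10% FBS at 37 °C, 5% CO2, seeded 1000 cells/well in 96-well plates and left 24 h. Drug in DMSO, diluted in complete medium, added 1 h before X-irradiation. A movable 5 mm lead shield gave 0, 2.5, 5 or 10 Gy on one plate. After 6 days, MTT readout at 570 nm. Combination index by Chou–Talalay from viability data.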

SCC-25 [14] = test: Synergistic antiproliferative activity against human SCC25 cells assessed as combination index at 0.05 uM preincubated for 1 hr followed by irradiation with 2.5 Gy IR and measured after 6 days by MTT assay; type: functional; in short: as §5
FaDu [15] = test: Synergistic antiproliferative activity against human FADU cells assessed as fractional inhibition at 0.05 uM preincubated for 1 hr followed by irradiation with 10 Gy IR and measured after 6 days by MTT assay (reference value: 0.388); type: functional; in short: as §1
FaDu [16] = test: Synergistic antiproliferative activity against human FADU cells assessed as combination index at 0.5 uM preincubated for 1 hr followed by irradiation with 10 Gy IR and measured after 6 days by MTT assay; type: functional; in short: as §2
FaDu [17] = test: Synergistic antiproliferative activity against human FADU cells assessed as fractional inhibition at 5 uM preincubated for 1 hr followed by irradiation with 10 Gy IR and measured after 6 days by MTT assay (reference value: 0.388); type: functional; in short: as §1
FaDu [18] = test: Synergistic antiproliferative activity against human FADU cells assessed as fractional inhibition at 0.5 uM preincubated for 1 hr followed by irradiation with 2.5 Gy IR and measured after 6 days by MTT assay (reference value: 0.131); type: functional; in short: as §1
SCC-25 [19] = test: Synergistic antiproliferative activity against human SCC25 cells assessed as fractional inhibition at 0.5 uM preincubated for 1 hr followed by irradiation with 2.5 Gy IR and measured after 6 days by MTT assay (reference value: 0.011); type: functional; in short: as §4
SCC-25 [20] = test: Antiproliferative activity against human SCC25 cells assessed as reduction in cell viability at 1 uM after 6 days by MTT assay relative to control; type: functional, cell-based; in short: as §1
SCC-25 [21] = test: Synergistic induction of cell cycle arrest in human SCC25 cells assessed as decrease in accumulation at S phase at 0.5 uM followed irradiation with 5Gy IR incubated for 24 hrs by propidium iodide staining based flow cytometry; type: functional
In short: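 FaDu or SCC-25 cells, untreated, given 5 Gy IR, drug, or drug plus 5 Gy. Cell-cycle distribution by propidium iodide staining and flow cytometry at 6 h and 24 h after treatment. G0/G1, S and G2/M fractions compared with control by t test.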

FaDu [22] = test: Synergistic antiproliferative activity against human FADU cells assessed as combination index at 5 uM preincubated for 1 hr followed by irradiation with 2.5 Gy IR and measured after 6 days by MTT assay; type: functional; in short: as §2

Question: What does the source list for COc1ccc2c(c1)N(CCO)C1=C(C(=O)OC1)C2c1ccccc1 (configuration not stated)?
Answer: fractional inhibitory concentration index (FICI) (FaDu [1]): 0.425; fractional inhibitory concentration index (FICI) (FaDu [2]): 0.239; CI (FaDu [3]): 0.324; CI (SCC-25 [4]): 1.021; fractional inhibitory concentration index (FICI) (SCC-25 [5]): 0.009; Activity (FaDu [6]): Active; Activity (FaDu [7]): Active; inhibition at 1 µM (FaDu [8]): 20%; inhibition (FaDu [9]): inactive; Activity (FaDu [10]): Active; fractional inhibitory concentration index (FICI) (SCC-25 [11]): 0.157; fractional inhibitory concentration index (FICI) (FaDu [12]): 0.186; CI (SCC-25 [13]): 0.801; CI (SCC-25 [14]): 0.835; fractional inhibitory concentration index (FICI) (FaDu [15]): 0.452; CI (FaDu [16]): 0.319; fractional inhibitory concentration index (FICI) (FaDu [17]): 0.681; fractional inhibitory concentration index (FICI) (FaDu [18]): 0.443; fractional inhibitory concentration index (FICI) (SCC-25 [19]): 0.452; inhibition (SCC-25 [20]): inactive; Activity (SCC-25 [21]): Active; CI (FaDu [22]): 1.225
